Assay results from ChEMBL document CHEMBL1821590, “Novel dihydropyrimidines and its pyrazole derivatives: synthesis and pharmacological screening” (Eur J Med Chem, 2011).
In brackets after ≈: the same amount, converted by molar mass.

Key:
Format in all cases: functional
[1] = Antioxidant activity assessed as nitric oxide radical scavenging activity after 150 mins
How it was run: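 10 mM sodium nitroprusside (4 mL), PBS pH 7.4 (1 mL) and sample or ascorbic acid in DMSO (1 mL, 12.5–100 µg/mL), incubated 150 min at 25 °C. Nitrite detected with sulphanilic acid (5 min) then naphthylethylenediamine (30 min, diffused light). Read at […]. Triplicate. % inhibition = [1 − (Vt/Vc)] × 100. IC50 derived from it.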

[2] = Antioxidant activity assessed as hydrogen peroxide scavenging activity after 10 mins
How it was run: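 H2O2 (20 mM) in PBS pH 7.4. 1 mL of sample or ascorbic acid in methanol (12.5–100 µg/mL) added to 2 mL H2O2 solution. A230 read after 10 min. % inhibition = [1 − (Vt/Vc)] × 100. Triplicate, averaged. IC50 derived from % inhibition across concentrations.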

[3] = Antioxidant activity assessed as inhibition of lipid peroxidation using egg lecithin liposomes incubated for 1 hr
How it was run: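 Egg lecithin (3 mg/mL, phosphate buffer pH 7.4) sonicated 10 min to form liposomes. Sample or ascorbic acid (12.5–100 µg/mL) added. Peroxidation induced with FeCl3 and L-ascorbic acid, 1 h at 37 °C. Stopped with HCl/TCA/TBA/BHA, boiled 15 min, centrifuged, supernatant read at 532 nm. Triplicate. % inhibition vs control. IC50 derived.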

[4] = Antioxidant activity assessed as potassium ferricyanide ion reducing power after 20 mins
How it was run: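 Oyaizu method. Samples or ascorbic acid in DMF (12.5–100 µg/mL) mixed with 0.2 M phosphate buffer pH 6.6 and 1% potassium ferricyanide, 20 min at 50 °C. 10% TCA added, centrifuged. Supernatant mixed with water and 0.1% FeCl3, read at 700 nm. % = [(Vt/Vc) − 1] × 100. IC50 derived.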

[5] = Antiinflammatory activity assessed as inhibition of albumin denaturation at 100 ug/ml by UV-visible spectrophotometry
How it was run: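 Compounds dissolved in minimal DMF, diluted in PBS pH 7.4 (final DMF <2.5%). 1 mL test solution (100 µg/mL) plus 1 mL 1% albumin in PBS, 15 min at 27 ± 1 °C, then heated 10 min at 60 ± 1 °C. After cooling, turbidity read at 660 nm. % inhibition = [(Vt/Vc) − 1] × 100 against a no-drug control. Triplicate, averaged. Diclofenac standard.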

Metaphire posthuma [6] = assay: Anthelmintic activity against Pheretima posthuma assessed as time taken for complete parasite paralysis at 0.1% w/v
How it was run: (§1)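 Earthworms (Pheretima posthuma) exposed to test solutions at 0.1, 0.2 and 0.5% w/v; time in minutes to complete paralysis (worms motionless) recorded. Albendazole as standard. Mean of three determinations ± S.D.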

Metaphire posthuma [7] = assay: Anthelmintic activity against Pheretima posthuma assessed as time taken for complete parasite paralysis at 0.2% w/v; how it was run: as §1
Metaphire posthuma [8] = assay: Anthelmintic activity against Pheretima posthuma assessed as time taken for complete parasite paralysis at 0.5% w/v; how it was run: as §1
Metaphire posthuma [9] = assay: Anthelmintic activity against Pheretima posthuma assessed as time taken for parasite death at 0.1% w/v
How it was run: (§2)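 Earthworms (Pheretima posthuma, spelled Perituma posthuma in text) exposed to test compounds at 0.1, 0.2 and 0.5% w/v. Albendazole served as standard, with an untreated control. Paralysis was recorded as the time until worms became motionless, then time to death was recorded, in minutes. Each value is the mean of three determinations with S.D.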

Metaphire posthuma [10] = assay: Anthelmintic activity against Pheretima posthuma assessed as time taken for parasite death at 0.2% w/v; how it was run: as §2
Metaphire posthuma [11] = assay: Anthelmintic activity against Pheretima posthuma assessed as time taken for parasite death at 0.5% w/v; how it was run: as §2
Escherichia coli [12] = assay: Antimicrobial activity against Escherichia coli at 25 ug/ml by agar plate diffusion technique; conditions: read-out: IZ
How it was run: (§3)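 Agar plate diffusion against E. coli, P. aeruginosa, S. aureus and B. subtilis, with compounds at 25, 50 and 100 µg/mL. Streptomycin as standard.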

Escherichia coli [13] = assay: Antimicrobial activity against Escherichia coli at 50 ug/ml by agar plate diffusion technique; conditions: read-out: IZ; how it was run: as §3
Escherichia coli [14] = assay: Antimicrobial activity against Escherichia coli at 100 ug/ml by agar plate diffusion technique; conditions: read-out: IZ; how it was run: as §3
Bacillus subtilis [15] = assay: Antimicrobial activity against Bacillus subtilis at 25 ug/ml by agar plate diffusion technique; conditions: read-out: IZ; how it was run: as §3
Bacillus subtilis [16] = assay: Antimicrobial activity against Bacillus subtilis at 50 ug/ml by agar plate diffusion technique; conditions: read-out: IZ; how it was run: as §3
Bacillus subtilis [17] = assay: Antimicrobial activity against Bacillus subtilis at 100 ug/ml by agar plate diffusion technique; conditions: read-out: IZ; how it was run: as §3
Staphylococcus aureus [18] = assay: Antimicrobial activity against Staphylococcus aureus at 25 ug/ml by agar plate diffusion technique; conditions: read-out: IZ; how it was run: as §3
Staphylococcus aureus [19] = assay: Antimicrobial activity against Staphylococcus aureus at 50 ug/ml by agar plate diffusion technique; conditions: read-out: IZ; how it was run: as §3
Staphylococcus aureus [20] = assay: Antimicrobial activity against Staphylococcus aureus at 100 ug/ml by agar plate diffusion technique; conditions: read-out: IZ; how it was run: as §3
Candida albicans [21] = assay: Antimicrobial activity against Candida albicans at 25 ug/ml by paper disc method; conditions: read-out: IZ
How it was run: (§4)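 Paper disc method against A. niger and C. albicans, with compounds at 25, 50 and 100 µg/mL. Amphotericin-B as standard.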

Candida albicans [22] = assay: Antimicrobial activity against Candida albicans at 50 ug/ml by paper disc method; conditions: read-out: IZ; how it was run: as §4
Candida albicans [23] = assay: Antimicrobial activity against Candida albicans at 100 ug/ml by paper disc method; conditions: read-out: IZ; how it was run: as §4
Aspergillus niger [24] = assay: Antimicrobial activity against Aspergillus niger at 25 ug/ml by paper disc method; conditions: read-out: IZ; how it was run: as §4
Aspergillus niger [25] = assay: Antimicrobial activity against Aspergillus niger at 50 ug/ml by paper disc method; conditions: read-out: IZ; how it was run: as §4
Aspergillus niger [26] = assay: Antimicrobial activity against Aspergillus niger at 100 ug/ml by paper disc method; conditions: read-out: IZ; how it was run: as §4
Pseudomonas aeruginosa [27] = assay: Antimicrobial activity against Pseudomonas aeruginosa at 25 ug/ml by agar plate diffusion technique; conditions: read-out: IZ; how it was run: as §3
Pseudomonas aeruginosa [28] = assay: Antimicrobial activity against Pseudomonas aeruginosa at 50 ug/ml by agar plate diffusion technique; conditions: read-out: IZ; how it was run: as §3
Pseudomonas aeruginosa [29] = assay: Antimicrobial activity against Pseudomonas aeruginosa at 100 ug/ml by agar plate diffusion technique; conditions: read-out: IZ; how it was run: as §3

SMILES: CSc1nc(-c2ccco2)c(C#N)c(=O)n1C
- IC50 [1]: 108 µg/mL (≈ 437 µM)
- IC50 [2]: 79 µg/mL (≈ 319 µM)
- IC50 [3]: 90 µg/mL (≈ 364 µM)
- IC50 [4]: 68 µg/mL (≈ 275 µM)
- inhibition [5]: 57.2%
- Time (Metaphire posthuma [6]): 42.68 min
- Time (Metaphire posthuma [7]): 36.59 min
- Time (Metaphire posthuma [8]): 32.55 min
- Time (Metaphire posthuma [9]): 60.18 min
- Time (Metaphire posthuma [10]): 55.49 min
- Time (Metaphire posthuma [11]): 53.98 min
- zone of inhibition at 25 µg/mL (Escherichia coli [12]): 5.74 mm
- zone of inhibition at 50 µg/mL (Escherichia coli [13]): 6.12 mm
- zone of inhibition at 100 µg/mL (Escherichia coli [14]): 7.82 mm
- zone of inhibition at 25 µg/mL (Bacillus subtilis [15]): 11.1 mm
- zone of inhibition at 50 µg/mL (Bacillus subtilis [16]): 12.2 mm
- zone of inhibition at 100 µg/mL (Bacillus subtilis [17]): 15.6 mm
- zone of inhibition at 25 µg/mL (Staphylococcus aureus [18]): 7.06 mm
- zone of inhibition at 50 µg/mL (Staphylococcus aureus [19]): 9.12 mm
- zone of inhibition at 100 µg/mL (Staphylococcus aureus [20]): 12.6 mm
- zone of inhibition at 25 µg/mL (Candida albicans [21]): 13 mm
- zone of inhibition at 50 µg/mL (Candida albicans [22]): 16.8 mm
- zone of inhibition at 100 µg/mL (Candida albicans [23]): 18.4 mm
- zone of inhibition at 25 µg/mL (Aspergillus niger [24]): 12.3 mm
- zone of inhibition at 50 µg/mL (Aspergillus niger [25]): 15.9 mm
- zone of inhibition at 100 µg/mL (Aspergillus niger [26]): 23.5 mm

SMILES: CN[C@@H]1[C@H](O[C@H]2[C@H](O[C@H]3[C@H](O)[C@@H](O)[C@H](N=C(N)N)[C@@H](O)[C@@H]3N=C(N)N)O[C@@H](C)[C@]2(O)C=O)O[C@@H](CO)[C@H](O)[C@H]1O [STREPTOMYCIN]
- zone of inhibition at 25 µg/mL (Escherichia coli [12]): 15.8 mm
- zone of inhibition at 50 µg/mL (Escherichia coli [13]): 21.1 mm
- zone of inhibition at 100 µg/mL (Escherichia coli [14]): 28.7 mm
- zone of inhibition at 25 µg/mL (Pseudomonas aeruginosa [27]): 13.4 mm
- zone of inhibition at 50 µg/mL (Pseudomonas aeruginosa [28]): 18.7 mm
- zone of inhibition at 100 µg/mL (Pseudomonas aeruginosa [29]): 30.3 mm
- zone of inhibition at 25 µg/mL (Bacillus subtilis [15]): 15.1 mm
- zone of inhibition at 50 µg/mL (Bacillus subtilis [16]): 20.2 mm
- zone of inhibition at 100 µg/mL (Bacillus subtilis [17]): 31.8 mm
- zone of inhibition at 25 µg/mL (Staphylococcus aureus [18]): 15.4 mm
- zone of inhibition at 50 µg/mL (Staphylococcus aureus [19]): 22.4 mm
- zone of inhibition at 100 µg/mL (Staphylococcus aureus [20]): 29.5 mm

SMILES: CSc1nc(-c2cccs2)c(C#N)c(=O)n1C
- IC50 [1]: 87 µg/mL (≈ 330 µM)
- IC50 [2]: 72 µg/mL (≈ 273 µM)
- IC50 [3]: 83 µg/mL (≈ 315 µM)
- IC50 [4]: 71 µg/mL (≈ 270 µM)
- inhibition [5]: 62.1%
- Time (Metaphire posthuma [6]): 39.78 min
- Time (Metaphire posthuma [7]): 38.48 min
- Time (Metaphire posthuma [8]): 33.35 min
- Time (Metaphire posthuma [9]): 45.24 min
- Time (Metaphire posthuma [10]): 47.82 min
- Time (Metaphire posthuma [11]): 42.34 min
- zone of inhibition at 25 µg/mL (Escherichia coli [12]): 5.86 mm
- zone of inhibition at 50 µg/mL (Escherichia coli [13]): 6.29 mm
- zone of inhibition at 100 µg/mL (Escherichia coli [14]): 8.78 mm
- zone of inhibition at 25 µg/mL (Bacillus subtilis [15]): 10.4 mm
- zone of inhibition at 50 µg/mL (Bacillus subtilis [16]): 12.9 mm
- zone of inhibition at 100 µg/mL (Bacillus subtilis [17]): 18.5 mm
- zone of inhibition at 25 µg/mL (Staphylococcus aureus [18]): 6.29 mm
- zone of inhibition at 50 µg/mL (Staphylococcus aureus [19]): 8.92 mm
- zone of inhibition at 100 µg/mL (Staphylococcus aureus [20]): 11.1 mm
- zone of inhibition at 25 µg/mL (Candida albicans [21]): 10.6 mm
- zone of inhibition at 50 µg/mL (Candida albicans [22]): 13.8 mm
- zone of inhibition at 100 µg/mL (Candida albicans [23]): 21.8 mm
- zone of inhibition at 25 µg/mL (Aspergillus niger [24]): 13 mm
- zone of inhibition at 50 µg/mL (Aspergillus niger [25]): 15.6 mm
- zone of inhibition at 100 µg/mL (Aspergillus niger [26]): 22.6 mm

SMILES: CSc1nc(-c2ccc(N(C)C)cc2)c(C#N)c(=O)n1C
- IC50 [1]: 93 µg/mL (≈ 310 µM)
- IC50 [2]: 84 µg/mL (≈ 280 µM)
- IC50 [3]: 98 µg/mL (≈ 326 µM)
- IC50 [4]: 78 µg/mL (≈ 260 µM)
- inhibition [5]: 19.3%
- Time (Metaphire posthuma [6]): 35.25 min
- Time (Metaphire posthuma [7]): 44.52 min
- Time (Metaphire posthuma [8]): 40.22 min
- Time (Metaphire posthuma [9]): 47.57 min
- Time (Metaphire posthuma [10]): 55.59 min
- Time (Metaphire posthuma [11]): 54.1 min
- zone of inhibition at 25 µg/mL (Pseudomonas aeruginosa [27]): 6.06 mm
- zone of inhibition at 50 µg/mL (Pseudomonas aeruginosa [28]): 8.52 mm
- zone of inhibition at 100 µg/mL (Pseudomonas aeruginosa [29]): 10.6 mm
- zone of inhibition at 25 µg/mL (Bacillus subtilis [15]): 10.3 mm
- zone of inhibition at 50 µg/mL (Bacillus subtilis [16]): 13.9 mm
- zone of inhibition at 100 µg/mL (Bacillus subtilis [17]): 20.3 mm
- zone of inhibition at 25 µg/mL (Staphylococcus aureus [18]): 6.38 mm
- zone of inhibition at 50 µg/mL (Staphylococcus aureus [19]): 8.25 mm
- zone of inhibition at 100 µg/mL (Staphylococcus aureus [20]): 9.38 mm
- zone of inhibition at 25 µg/mL (Candida albicans [21]): 11.8 mm
- zone of inhibition at 50 µg/mL (Candida albicans [22]): 14.4 mm
- zone of inhibition at 100 µg/mL (Candida albicans [23]): 17.9 mm
- zone of inhibition at 25 µg/mL (Aspergillus niger [24]): 11.1 mm
- zone of inhibition at 50 µg/mL (Aspergillus niger [25]): 14.5 mm
- zone of inhibition at 100 µg/mL (Aspergillus niger [26]): 19.7 mm
